In experiment [1] the target is T1, Cell division protein FtsZ (Staphylococcus aureus) (UniProt P0A031).
T1 sequence (whole entry): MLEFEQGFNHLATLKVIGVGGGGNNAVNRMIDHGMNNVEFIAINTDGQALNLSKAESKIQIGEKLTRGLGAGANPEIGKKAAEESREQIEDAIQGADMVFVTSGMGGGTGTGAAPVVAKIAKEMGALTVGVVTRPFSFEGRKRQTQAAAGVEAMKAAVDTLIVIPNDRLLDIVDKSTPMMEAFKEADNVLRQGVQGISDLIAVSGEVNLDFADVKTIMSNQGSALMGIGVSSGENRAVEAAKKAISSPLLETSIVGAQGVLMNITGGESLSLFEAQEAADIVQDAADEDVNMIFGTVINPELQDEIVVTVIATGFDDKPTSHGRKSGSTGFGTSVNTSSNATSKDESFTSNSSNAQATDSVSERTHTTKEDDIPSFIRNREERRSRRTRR
Description: Inhibition of Staphylococcus aureus FtsZ polymerization assessed as increase in GTPase activity at 5 to 20 ug/ml incubated for 40 mins in presence of GTP by malachite green phosphate assay. The note with it: dose 5-20 µg/ml, DDE = dose-dependent effect. The gist of the method:
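Purified S. aureus FtsZ (3 μM) was preincubated with serially diluted compound in 50 mM MOPS pH 6.5 for 30 min at room temperature; 1% DMSO served as control. MgCl2 (5 mM) and KCl (200 mM) were added, and the reaction was started with 250 μM GTP for 10 min at 37 °C. Malachite green reagent was then developed 30 min at 37 °C, and released phosphate was read at A600.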

For experiment [2], the system named is Bacillus subtilis. The experiment in a line: Antibacterial activity against Bacillus subtilis 168 assessed as cell elongation at 0.5 ug/ml incubated for 4 hrs by phase-contrast microscopy. It counts as functional. The note with it: dose 0.5 µg/ml. The gist of the method: (§1)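 B. subtilis 168 overnight culture was diluted tenfold into fresh medium and grown 2 h. It was then adjusted to A600 = 0.01, given compound, and incubated 4 h at 37 °C; 1% (v/v) DMSO was the control. Cells were harvested, resuspended in LB, mounted on 1.2% agarose pads and imaged by phase contrast. Lengths of 100 cells per condition were measured to give length distributions and averages.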

Experiment [3] relates to Staphylococcus aureus. The experiment in a line: Antibacterial activity against Staphylococcus aureus 29213 assessed as inhibition of bacterial growth incubated for 18 hrs by CLSI protocol based two fold serial dilution method. It counts as functional. The gist of the method: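 S. aureus ATCC 29213 was grown in CAMHB and tested by CLSI-based broth microdilution. An overnight culture (37 °C, 250 rpm) was diluted tenfold, grown 2 h, and set to 5 × 10^6 CFU mL−1. Cells were added to two-fold serial compound dilutions (1% DMSO) and incubated 18 h at 37 °C. Read-out was A600, in duplicate. MIC was the lowest concentration with A600 < 0.1.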

Experiment [4] concerns Staphylococcus aureus. The experiment in a line: Antibacterial activity against methicillin-resistant Staphylococcus aureus ATCC 43300 assessed as inhibition of bacterial growth incubated for 18 hrs by CLSI protocol based two fold serial dilution method. It counts as functional. The gist of the method: (§2)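 CAMHB culture grown overnight at 37 °C with shaking at 250 rpm, diluted 10-fold, and grown 2 h. Inoculum set to 5 × 10^6 CFU mL−1 by A600. Compounds in DMSO were serially diluted two-fold, with 1% DMSO per well. Read at A600 after 18 h at 37 °C. MIC is the lowest concentration giving A600 < 0.1. Run in duplicate.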

The subject of experiment [5] is Staphylococcus aureus. The experiment in a line: Antibacterial activity against methicillin-resistant Staphylococcus aureus ATCC 33591 assessed as inhibition of bacterial growth incubated for 18 hrs by CLSI protocol based two fold serial dilution method. It counts as functional. The procedure, abridged: as §2
Experiment [6] deals with Staphylococcus aureus. Description: Synergistic antibacterial activity against methicillin-resistant Staphylococcus aureus BAA 41 assessed as inhibition of bacterial growth incubated for 18 hrs in presence of methicillin by checkerboard assay. It counts as functional. The gist of the method:
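Checkerboard: test compound serially diluted two-fold across the plate and methicillin serially diluted down it. Bacteria added at 5 × 10^5 CFU mL−1. Incubated at 37 °C for 16–24 h, then growth read at A600. Untreated-cell columns included. FICI calculated from the combination MICs.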

For experiment [7], the system named is Bacillus subtilis. The experiment in a line: Antibacterial activity against Bacillus subtilis 168 assessed as cell length at 0.5 ug/ml incubated for 4 hrs by phase-contrast microscopy. It counts as functional. The note with it: dose 0.5 µg/ml. The procedure, abridged:
as §1

The test system of experiment [8] is Staphylococcus aureus. The experiment in a line: Bactericidal activity against methicillin-resistant Staphylococcus aureus BAA 41 assessed as inhibition of bacterial growth incubated for 24 hrs by time-kill assay. It counts as functional. The gist of the method: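 Time-kill: 3 mL culture at 5 × 10^5 CFU mL−1 exposed to compound at several concentrations or to 1% DMSO control at 37 °C with shaking at 250 rpm, over 24 h. 100 μL samples taken at intervals, diluted as needed, and spread on agar. Colonies counted after 24 h at 37 °C.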

The test system of the next experiment is Escherichia coli. The experiment in a line: Antibacterial activity against Escherichia coli 25922 assessed as inhibition of bacterial growth incubated for 18 hrs by CLSI protocol based two fold serial dilution method. It counts as functional. The procedure, abridged:
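B. subtilis 168 or E. coli ATCC 25922 was grown in MHB and tested by CLSI-based broth microdilution. An overnight culture (37 °C, 250 rpm) was diluted tenfold, grown 2 h, and set to 5 × 10^6 CFU mL−1 by A600. Cells were added to two-fold serial compound dilutions (1% DMSO) and incubated 18 h at 37 °C. Read-out was A600, in duplicate. MIC was the lowest concentration giving A600 < 0.1.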

For experiment [9], the system named is Staphylococcus aureus. The experiment in a line: Antibacterial activity against methicillin-resistant Staphylococcus aureus BAA 41 assessed as inhibition of bacterial growth incubated for 18 hrs by CLSI protocol based two fold serial dilution method. It counts as functional. The gist of the method: as §2
Experiment [10] concerns Staphylococcus aureus. The experiment in a line: Antibacterial activity against methicillin-resistant Staphylococcus aureus ATCC 33592 assessed as inhibition of bacterial growth incubated for 18 hrs by CLSI protocol based two fold serial dilution method. It counts as functional. The gist of the method:
as §2

In brackets after ≈: the same amount, converted by molar mass.

For the compound `NC(=O)c1c(F)ccc(OCc2nc3cc(Cl)cnc3s2)c1F`, the inhibition entry in experiment [1] was “Dde”. Also, the Activity in the experiment on Bacillus subtilis [2] came to 33%; in the experiment with Bacillus subtilis [7], 135.8 um. For the same compound, the MIC – broadly, the smallest concentration in the dilution series that meets the test's criterion for growth inhibition – in the experiment with Staphylococcus aureus [3] is 0.5 µg/mL (≈ 1.41 µM); with Staphylococcus aureus [4] it was 1 µg/mL (≈ 2.81 µM); with Staphylococcus aureus [5] it was 1 µg/mL (≈ 2.81 µM); in the experiment on Staphylococcus aureus [6], 0.5 µg/mL; with Escherichia coli, more than 128 µg/mL; in the experiment with Staphylococcus aureus [9], 0.5 µg/mL (≈ 1.41 µM). Besides, in the experiment with Staphylococcus aureus [10], the MIC stood at 2 µg/mL (≈ 5.62 µM). Moreover, the MBC (usually the smallest concentration meeting the test's criterion for killing) with Staphylococcus aureus [8] stood at 2 µg/mL (≈ 5.62 µM).
